Experimental data taken from ChEMBL document CHEMBL3286116, “Synthesis, biological evaluation and structure-activity correlation study of a series of imidazol-based compounds as Candida albicans inhibitors” (Eur J Med Chem, 2014).
Converted amounts (≈) assume the structure as drawn.

How the values were obtained:
Type in all cases: functional
[1] = system: Candida albicans; assay: Antifungal activity against Candida albicans ATCC 90028 after 48 hrs by CLSI broth microdilution method; conditions: ATCC 90028, 48 h
Procedure, shortened: (§1)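 Yeast CLSI broth microdilution (M27-A3). Compounds dissolved in DMSO at 100× the top test concentration, then diluted as serial two-fold dilutions in RPMI 1640 to final 0.125–64. Inoculum was 1.0–1.5 × 10^3 cells mL−1, incubated at 35 °C and read for growth at 48 h. MIC is the lowest concentration giving ≥50% growth inhibition versus growth control. Reported as the median of five replicates and as the geometric mean.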

[2] = system: Candida albicans; assay: Antifungal activity against Candida albicans ATCC 20891 after 48 hrs by CLSI broth microdilution method; conditions: ATCC 20891, 48 h; procedure, shortened: as §1
[3] = system: Candida albicans; assay: Antifungal activity against Candida albicans PMC 1011 after 48 hrs by CLSI broth microdilution method; conditions: PMC 1011, 48 h; procedure, shortened: as §1
[4] = system: Pichia kudriavzevii; assay: Antifungal activity against Candida krusei DSM 6128 after 48 hrs by CLSI broth microdilution method; conditions: DSM 6128, 48 h; procedure, shortened: as §1
[5] = system: Pichia kudriavzevii; assay: Antifungal activity against Candida krusei PMC 0613 after 48 hrs by CLSI broth microdilution method; conditions: PMC 0613, 48 h; procedure, shortened: as §1
[6] = system: Candida tropicalis; assay: Antifungal activity against Candida tropicalis PMC 0910 after 48 hrs by CLSI broth microdilution method; conditions: PMC 0910, 48 h; procedure, shortened: as §1
[7] = system: Candida tropicalis; assay: Antifungal activity against Candida tropicalis DSM 11953 after 48 hrs by CLSI broth microdilution method; conditions: DSM 11953, 48 h; procedure, shortened: as §1
[8] = system: Candida parapsilosis; assay: Antifungal activity against Candida parapsilosis DSM 11224 after 48 hrs by CLSI broth microdilution method; conditions: Lodderomyces parapsilosis, DSM 11224, 48 h; procedure, shortened: as §1
[9] = system: Candida parapsilosis; assay: Antifungal activity against Candida parapsilosis ATCC 22019 after 48 hrs by CLSI broth microdilution method; conditions: Lodderomyces parapsilosis, ATCC 22019, 48 h; procedure, shortened: as §1
[10] = system: Nakaseomyces glabratus; assay: Antifungal activity against Candida glabrata PMC 0805 after 48 hrs by CLSI broth microdilution method; conditions: PMC 0805, 48 h; procedure, shortened: as §1
[11] = system: Nakaseomyces glabratus; assay: Antifungal activity against Candida glabrata PMC 0807 after 48 hrs by CLSI broth microdilution method; conditions: PMC 0807, 48 h; procedure, shortened: as §1
[12] = system: Cryptococcus neoformans; assay: Antifungal activity against Cryptococcus neoformans PMC 2123 after 72 hrs by CLSI broth microdilution method; conditions: PMC 2123, 72 h
Procedure, shortened: (§2)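 Cryptococcus neoformans tested by CLSI broth microdilution in RPMI 1640, with serial two-fold dilutions from DMSO stocks at 100× the top concentration, final 0.125–64. Inoculum was 1.0–1.5 × 10^3 cells mL−1 at 35 °C, with growth read at 72 h. MIC is the lowest concentration with ≥50% growth inhibition versus control. Median of five replicates, plus geometric mean.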

[13] = system: Cryptococcus neoformans; assay: Antifungal activity against Cryptococcus neoformans PMC 2136 after 72 hrs by CLSI broth microdilution method; conditions: PMC 2136, 72 h; procedure, shortened: as §2
[14] = system: Cryptococcus neoformans; assay: Antifungal activity against Cryptococcus neoformans PMC 2115 after 72 hrs by CLSI broth microdilution method; conditions: PMC 2115, 72 h; procedure, shortened: as §2
[15] = system: Cryptococcus neoformans; assay: Antifungal activity against Cryptococcus neoformans PMC 2103 after 72 hrs by CLSI broth microdilution method; conditions: PMC 2103, 72 h; procedure, shortened: as §2
[16] = system: Cryptococcus neoformans; assay: Antifungal activity against Cryptococcus neoformans PMC 2107 after 72 hrs by CLSI broth microdilution method; conditions: PMC 2107, 72 h; procedure, shortened: as §2
[17] = system: Cryptococcus neoformans; assay: Antifungal activity against Cryptococcus neoformans PMC 2102 after 72 hrs by CLSI broth microdilution method; conditions: PMC 2102, 72 h; procedure, shortened: as §2
[18] = system: Cryptococcus neoformans; assay: Antifungal activity against Cryptococcus neoformans DSM 11959 after 72 hrs by CLSI broth microdilution method; conditions: DSM 11959, 72 h; procedure, shortened: as §2
[19] = system: Cryptococcus neoformans; assay: Antifungal activity against Cryptococcus neoformans PMC 2111 after 72 hrs by CLSI broth microdilution method; conditions: PMC 2111, 72 h; procedure, shortened: as §2
[20] = system: Trichophyton mentagrophytes; assay: Antifungal activity against Trichophyton mentagrophytes DSM 4870 after 72 hrs by CLSI broth microdilution method; conditions: DSM 4870, 72 h
Procedure, shortened: (§3)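 Dermatophytes tested by CLSI broth microdilution for filamentous fungi (M38-A2). Serial two-fold dilutions of DMSO-dissolved compound in RPMI 1640, final 0.125–64. Inoculum was 0.4–5 × 10^4 CFU mL−1, incubated at 35 °C and read at 72 h. MIC80 is the lowest concentration giving ≥80% growth inhibition versus growth control. Median of five replicates, plus geometric mean.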

[21] = system: Trichophyton mentagrophytes; assay: Antifungal activity against Trichophyton mentagrophytes PMC 6515 after 72 hrs by CLSI broth microdilution method; conditions: PMC 6515, 72 h; procedure, shortened: as §3
[22] = system: Trichophyton mentagrophytes; assay: Antifungal activity against Trichophyton mentagrophytes PMC 6531 after 72 hrs by CLSI broth microdilution method; conditions: PMC 6531, 72 h; procedure, shortened: as §3
[23] = system: Trichophyton mentagrophytes; assay: Antifungal activity against Trichophyton mentagrophytes PMC 6509 after 72 hrs by CLSI broth microdilution method; conditions: PMC 6509, 72 h; procedure, shortened: as §3
[24] = system: Trichophyton mentagrophytes; assay: Antifungal activity against Trichophyton mentagrophytes PMC 6503 after 72 hrs by CLSI broth microdilution method; conditions: PMC 6503, 72 h; procedure, shortened: as §3
[25] = system: Trichophyton mentagrophytes; assay: Antifungal activity against Trichophyton mentagrophytes PMC 6552 after 72 hrs by CLSI broth microdilution method; conditions: PMC 6552, 72 h; procedure, shortened: as §3
[26] = system: Nannizzia gypsea; assay: Antifungal activity against Microsporum gypseum PMC 7303 after 72 hrs by CLSI broth microdilution method; conditions: PMC 7303, 72 h; procedure, shortened: as §3
[27] = system: Nannizzia gypsea; assay: Antifungal activity against Microsporum gypseum PMC 7331 after 72 hrs by CLSI broth microdilution method; conditions: PMC 7331, 72 h; procedure, shortened: as §3
[28] = system: Nannizzia gypsea; assay: Antifungal activity against Microsporum gypseum DSM 3824 after 72 hrs by CLSI broth microdilution method; conditions: DSM 3824, 72 h; procedure, shortened: as §3
[29] = system: Candida albicans; assay: Antifungal activity against Candida albicans ATCC 24433 after 48 hrs by CLSI broth microdilution method; conditions: ATCC 24433, 48 h; procedure, shortened: as §1
[30] = system: Candida albicans; assay: Antifungal activity against Candida albicans ATCC 3153 after 48 hrs by CLSI broth microdilution method; conditions: ATCC 3153, 48 h; procedure, shortened: as §1
[31] = system: Candida albicans; assay: Antifungal activity against Candida albicans ATCC 10231 after 48 hrs by CLSI broth microdilution method; conditions: ATCC 10231, 48 h; procedure, shortened: as §1
[32] = system: Candida albicans; assay: Antifungal activity against Candida albicans ATCC 76615 after 48 hrs by CLSI broth microdilution method; conditions: ATCC 76615, 48 h; procedure, shortened: as §1
[33] = system: Candida albicans; assay: Antifungal activity against Candida albicans ATCC 10261 after 48 hrs by CLSI broth microdilution method; conditions: ATCC 10261, 48 h; procedure, shortened: as §1

Row | MIC50 [1] [µg/mL] | MIC50 [2] [µg/mL] | MIC50 [3] [µg/mL] | MIC50 [4] [µg/mL] | MIC50 [5] [µg/mL] | MIC50 [6] [µg/mL] | MIC50 [7] [µg/mL] | MIC50 [8] [µg/mL] | MIC50 [9] [µg/mL] | MIC50 [10] [µg/mL] | MIC50 [11] [µg/mL] | MIC50 [12] [µg/mL] | MIC50 [13] [µg/mL] | MIC50 [14] [µg/mL] | MIC50 [15] [µg/mL] | MIC50 [16] [µg/mL] | MIC50 [17] [µg/mL] | MIC50 [18] [µg/mL] | MIC50 [19] [µg/mL] | MIC80 [20] [µg/mL] | SMILES | other results
1 | 32 (≈ 77.6 µM) | 128 (≈ 310 µM) | 32 (≈ 77.6 µM) | 128 (≈ 310 µM) | 32 (≈ 77.6 µM) | 128 (≈ 310 µM) | 64 (≈ 155 µM) | 32 (≈ 77.6 µM) | 16 (≈ 38.8 µM) | 32 (≈ 77.6 µM) | 128 (≈ 310 µM) | 128 (≈ 310 µM) | 64 (≈ 155 µM) | 128 (≈ 310 µM) | 64 (≈ 155 µM) | 128 (≈ 310 µM) | 128 (≈ 310 µM) | 64 (≈ 155 µM) | 128 (≈ 310 µM) | 128 (≈ 310 µM) | O=C(OC(Cn1ccnc1)c1ccc(F)cc1)N1CCN(C(=O)c2ccco2)CC1 (stereo unspecified) | MIC80 [21]: 128 µg/mL (≈ 310 µM); MIC80 [22]: 64 µg/mL (≈ 155 µM); MIC80 [23]: 64 µg/mL (≈ 155 µM); MIC80 [24]: 128 µg/mL (≈ 310 µM); MIC80 [25]: 128 µg/mL (≈ 310 µM); MIC80 [26]: 128 µg/mL (≈ 310 µM); MIC80 [27]: 128 µg/mL (≈ 310 µM); MIC80 [28]: 128 µg/mL (≈ 310 µM); MIC50 [29]: 128 µg/mL (≈ 310 µM); MIC50 [30]: 128 µg/mL (≈ 310 µM); MIC50 [31]: 64 µg/mL (≈ 155 µM); MIC50 [32]: 128 µg/mL (≈ 310 µM); MIC50 [33]: 128 µg/mL (≈ 310 µM)
2 | 128 (≈ 255 µM) | 128 (≈ 255 µM) | 128 (≈ 255 µM) | 128 (≈ 255 µM) | 128 (≈ 255 µM) | 128 (≈ 255 µM) | 128 (≈ 255 µM) | 128 (≈ 255 µM) | 128 (≈ 255 µM) | 128 (≈ 255 µM) | 128 (≈ 255 µM) | 32 (≈ 63.8 µM) | 16 (≈ 31.9 µM) | 32 (≈ 63.8 µM) | 16 (≈ 31.9 µM) | 8 (≈ 15.9 µM) | 16 (≈ 31.9 µM) | 16 (≈ 31.9 µM) | 16 (≈ 31.9 µM) | 128 (≈ 255 µM) | CCS(=O)(=O)N1CCN(c2ccc(NC(=O)OC(Cn3ccnc3)c3ccc(F)cc3)cc2)CC1 (stereo unspecified) | MIC80 [21]: 128 µg/mL (≈ 255 µM); MIC80 [22]: 128 µg/mL (≈ 255 µM); MIC80 [23]: 128 µg/mL (≈ 255 µM); MIC80 [24]: 128 µg/mL (≈ 255 µM); MIC80 [25]: 128 µg/mL (≈ 255 µM); MIC80 [26]: 128 µg/mL (≈ 255 µM); MIC80 [27]: 128 µg/mL (≈ 255 µM); MIC80 [28]: 128 µg/mL (≈ 255 µM); MIC50 [29]: 128 µg/mL (≈ 255 µM); MIC50 [30]: 128 µg/mL (≈ 255 µM); MIC50 [31]: 128 µg/mL (≈ 255 µM); MIC50 [32]: 128 µg/mL (≈ 255 µM); MIC50 [33]: 128 µg/mL (≈ 255 µM)
